Laboratory results published in ChEMBL document CHEMBL5260841, “Discovery of N-(4-(6-Acetamidopyrimidin-4-yloxy)phenyl)-2-(2-(trifluoromethyl)phenyl)acetamide (CHMFL-FLT3-335) as a Potent FMS-like Tyrosine Kinase 3 Internal Tandem Duplication (FLT3-ITD) Mutant Selective Inhibitor for Acute Myeloid Leukemia” (J Med Chem, 2019).
The source made the active and inactive calls. The rule behind the calls is not given here.

Key:
[1] = Cmax in Sprague-Dawley rat at 1 mg/kg, iv; format: ADME, organism-based; design: dose 1 mg/kg, route iv; details: in vivo
Procedure, shortened: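 Sprague-Dawley rats dosed IV at 1 mg/kg or by oral gavage at 10 mg/kg. Parameters from plasma exposure: AUC(0-t), AUC(0-∞), MRT, T1/2, Tmax, Vz, CLz, Cmax. Values are mean ± SD from three animals.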

[2] = Tmax in Sprague-Dawley rat at 10 mg/kg, po; format: ADME, organism-based; details: in vivo
Procedure, shortened: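 Sprague-Dawley rats were dosed either intravenously at 1 mg/kg or by oral gavage at 10 mg/kg. Plasma PK parameters were AUC(0-t), AUC(0-∞), MRT(0-t), T1/2, Tmax, Vz, CLz, Cmax and F%. Values are the mean ± SD of three independent animals.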

MV4-11 [3] = assay: Antitumor activity against human MV4-11 cells xenografted in nu/nu mouse assessed as inhibition of tumor growth at 50 mg/kg/day, po administered via gavage for 28 days relative to control; format: functional; details: MV4-11, 672 h, time 28 day, read-out: TGI
Procedure, shortened: (§1)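 MV4-11 cells implanted in mice. Once tumours reached a mean of about 200 mm3, mice were dosed orally once daily for 28 days with vehicle or 25, 50 or 100 mg/kg/day. Tumour size and body weight tracked relative to starting values; final tumour weight also recorded.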

MV4-11 [4] = assay: Antitumor activity against human MV4-11 cells xenografted in nu/nu mouse assessed as inhibition of tumor growth at 100 mg/kg/day, po administered via gavage for 28 days relative to control; format: functional; details: MV4-11, 672 h, time 28 day, read-out: TGI; procedure, shortened: as §1
BaF3 [5] = assay: Antiproliferative activity against mouse BaF3 cells assessed as cell growth inhibition incubated for 72 hrs by CCK-8 assay; format: functional
Procedure, shortened: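 Parental BaF3 cells grown in RPMI 1640 with 10% FBS and 100 ng/ml IL-3 at 37 °C, 5% CO2. Plated at 1500-3000 cells/well and exposed to graded compound concentrations for 72 h. Proliferation read by CCK8 absorbance at 450 nm.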

BaF3 [6] = assay: Antiproliferative activity against mouse BaF3 cells transfected with TEL-fused FLT3 assessed as cell growth inhibition incubated for 72 hrs by CCK-8 assay; format: functional
Procedure, shortened: (§2)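 Kinase-transformed isogenic BaF3 lines grown in RPMI 1640 with 10% FBS, 2% L-glutamine and pen/strep at 37 °C, 5% CO2. Seeded at 1500-3000 cells/well and treated with a compound concentration series for 72 h. Viability read by CCK8 absorbance at 450 nm.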

BaF3 [7] = assay: Antiproliferative activity against mouse BaF3 cells transfected with TEL-fused cKIT assessed as cell growth inhibition incubated for 72 hrs by CCK-8 assay; format: functional; procedure, shortened: as §2
BaF3 [8] = assay: Antiproliferative activity against mouse BaF3 cells transfected with TEL fused FLT3 D835V mutant assessed as cell growth inhibition incubated for 72 hrs by CCK-8 assay; format: functional; procedure, shortened: as §2
BaF3 [9] = assay: Antiproliferative activity against mouse BaF3 cells transfected with FLT3 ITD D835N mutant assessed as cell growth inhibition incubated for 72 hrs by CCK-8 assay; format: functional; procedure, shortened: as §2
[10] = target: Platelet-derived growth factor receptor beta (Homo sapiens, UniProt P09619); assay: Inhibition of PDGFRbeta (unknown origin) assessed as residual activity at 1 uM preincubated for 60 mins followed by ATP addition and measured after 1 hr by ADP-Glo assay relative to control; details: time 2.0 hrs
Chain of Platelet-derived growth factor receptor beta (P09619 whole entry, the tested form may be a part): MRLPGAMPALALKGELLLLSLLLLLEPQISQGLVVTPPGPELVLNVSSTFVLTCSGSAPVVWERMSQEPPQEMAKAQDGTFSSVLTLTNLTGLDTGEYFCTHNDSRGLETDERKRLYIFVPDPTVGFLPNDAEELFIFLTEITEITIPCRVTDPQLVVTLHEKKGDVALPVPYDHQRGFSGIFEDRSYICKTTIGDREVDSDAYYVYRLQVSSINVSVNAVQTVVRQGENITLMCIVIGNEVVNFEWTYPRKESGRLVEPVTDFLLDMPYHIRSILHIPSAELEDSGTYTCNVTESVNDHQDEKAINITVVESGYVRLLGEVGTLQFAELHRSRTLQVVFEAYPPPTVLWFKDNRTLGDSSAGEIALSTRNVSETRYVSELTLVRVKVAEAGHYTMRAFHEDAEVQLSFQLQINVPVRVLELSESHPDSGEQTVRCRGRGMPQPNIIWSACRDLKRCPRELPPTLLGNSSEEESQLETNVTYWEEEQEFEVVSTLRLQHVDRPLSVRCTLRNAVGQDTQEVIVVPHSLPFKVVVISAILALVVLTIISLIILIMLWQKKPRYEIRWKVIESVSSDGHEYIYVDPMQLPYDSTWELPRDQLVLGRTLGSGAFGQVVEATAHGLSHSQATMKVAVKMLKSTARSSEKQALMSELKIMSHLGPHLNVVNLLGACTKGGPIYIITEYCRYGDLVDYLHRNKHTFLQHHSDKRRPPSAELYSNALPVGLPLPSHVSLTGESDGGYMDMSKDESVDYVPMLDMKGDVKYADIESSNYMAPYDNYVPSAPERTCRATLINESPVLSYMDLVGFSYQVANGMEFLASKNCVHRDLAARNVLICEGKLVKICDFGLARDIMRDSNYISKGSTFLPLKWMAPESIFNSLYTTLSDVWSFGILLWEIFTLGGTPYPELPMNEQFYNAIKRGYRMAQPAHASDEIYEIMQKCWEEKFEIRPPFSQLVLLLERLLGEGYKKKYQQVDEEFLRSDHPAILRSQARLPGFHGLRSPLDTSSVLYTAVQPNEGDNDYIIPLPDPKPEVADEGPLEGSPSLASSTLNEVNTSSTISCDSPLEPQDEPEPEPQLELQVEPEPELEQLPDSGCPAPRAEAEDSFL

BaF3 [11] = assay: Antiproliferative activity against mouse BaF3 cells transfected with TEL fused PDGFRalpha assessed as cell growth inhibition incubated for 72 hrs by CCK-8 assay; format: functional; procedure, shortened: as §2
[12] = target: T1, Signal transducer and activator of transcription 5A (Homo sapiens) (UniProt P42229); assay: Inhibition of STAT5 phosphorylation at Tyr694 residue in human MOLM-14 cells harboring FLT3-ITD mutant incubated for 4 hrs by Western blot analysis; format: cell-based; details: dose 0.01-3 µM
T1 sequence (whole entry): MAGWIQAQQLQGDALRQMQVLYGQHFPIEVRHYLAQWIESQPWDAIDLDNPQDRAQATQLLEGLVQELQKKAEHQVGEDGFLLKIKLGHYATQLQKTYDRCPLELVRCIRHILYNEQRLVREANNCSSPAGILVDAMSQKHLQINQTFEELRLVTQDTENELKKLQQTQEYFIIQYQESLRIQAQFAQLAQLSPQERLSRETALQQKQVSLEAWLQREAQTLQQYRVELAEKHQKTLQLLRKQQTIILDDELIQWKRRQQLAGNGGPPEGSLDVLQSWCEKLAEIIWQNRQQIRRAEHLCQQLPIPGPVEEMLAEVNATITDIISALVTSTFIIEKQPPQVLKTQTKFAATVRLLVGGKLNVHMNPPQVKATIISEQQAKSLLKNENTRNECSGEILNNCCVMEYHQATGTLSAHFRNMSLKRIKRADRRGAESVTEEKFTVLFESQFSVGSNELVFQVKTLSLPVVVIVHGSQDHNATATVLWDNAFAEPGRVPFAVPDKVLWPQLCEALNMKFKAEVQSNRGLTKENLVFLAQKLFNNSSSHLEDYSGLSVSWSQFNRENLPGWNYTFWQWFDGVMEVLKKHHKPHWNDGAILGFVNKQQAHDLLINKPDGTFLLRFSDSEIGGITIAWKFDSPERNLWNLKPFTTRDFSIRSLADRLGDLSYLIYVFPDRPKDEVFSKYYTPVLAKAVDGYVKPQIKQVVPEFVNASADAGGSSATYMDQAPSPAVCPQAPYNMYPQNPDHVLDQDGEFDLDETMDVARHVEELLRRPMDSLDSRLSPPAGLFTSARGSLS
Procedure, shortened: (§3)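 Cells were exposed to the compound at a series of concentrations for 4 h, and whole-cell lysates were analysed by Western blot. MV4-11 cells were grown in IMDM with 10% FBS. MOLM13 and MOLM14 cells were grown in RPMI 1640 with 10% FBS. All cultures were kept at 37 °C with 5% CO2.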

MOLM-13 [13] = assay: Inhibition of AKT phosphorylation at Ser473 residue in human MOLM-13 cells harboring FLT3-ITD mutant incubated for 4 hrs by Western blot analysis; format: cell-based; details: dose 0.01-3 µM; procedure, shortened: as §3
MV4-11 [14] = assay: Inhibition of ERK phosphorylation at Thr202/Tyr204 residues in human MV4-11 cells harboring FLT3-ITD mutant incubated for 4 hrs by Western blot analysis; format: cell-based; details: dose 0.01-3 µM; procedure, shortened: as §3
MOLM-14 = assay: Induction of cell cycle arrest in human MOLM-14 cells harboring FLT3-ITD mutant assessed as accumulation of cells at G0/G1 phase at 0.1 uM incubated for 24 hrs by RNase/PI staining based flow cytometry analysis; format: functional
MV4-11 [15] = assay: Induction of cell cycle arrest in human MV4-11 cells harboring FLT3-ITD mutant assessed as accumulation of cells at G0/G1 phase at 0.1 uM incubated for 24 hrs by RNase/PI staining based flow cytometry analysis; format: functional
MOLM-13 [16] = assay: Induction of apoptosis in human MOLM-13 cells harboring FLT3-ITD mutant assessed as increase in cleaved caspase-3 level incubated for 24 hrs by Western blot analysis; format: functional, cell-based; details: dose 0.1-3 µM
OCI-AML2 = assay: cells; format: functional; details: Homo sapiens, time 72 hrs
cells [17] = format: functional; details: Homo sapiens, AML3; time 72 hrs
cells [18] = format: functional; details: Homo sapiens, AML4; time 72 hrs

- Cmax [1]: 1030 ng/mL
- Tmax [2]: 2 h
- GI50 (BaF3 [5]): > 10 µM
- GI50 (BaF3 [6]): 0.249 µM
- GI50 (BaF3 [7]): > 10 µM
- GI50 (BaF3 [8]): > 10 µM
- GI50 (BaF3 [9]): > 10 µM
- Activity [10]: 0.15%
- GI50 (BaF3 [11]): 0.007 µM
- inhibition [12]: Dose-Dependent Effect
- GI50 (OCI-AML2): > 10 µM
SMILES: CC(=O)Nc1cc(Oc2ccc(NC(=O)Cc3ccccc3C(F)(F)F)cc2)ncn1
- inhibition in vivo at 50 mg/kg/day (MV4-11 [3]): 68%
- inhibition in vivo at 100 mg/kg/day (MV4-11 [4]): 80%
- inhibition (MOLM-13 [13]): Dose-Dependent Effect
- inhibition (MV4-11 [14]): Dose-Dependent Effect
- Activity (MOLM-14): Active
- Activity (MV4-11 [15]): Active
- Activity (MOLM-13 [16]): Dose-Dependent Effect
- GI50 (cells [17]): > 10 µM
- GI50 (cells [18]): > 10 µM
